The values below come from ChEMBL document CHEMBL1127293, “Mobilization of iron by chiral and achiral anionic 3-hydroxypyrid-4-ones” (1994).

Test [1] deals with Rattus norvegicus. Briefly: Biliary excretion of iron was measured after giving intravenous dose of 0.2 mmol/kg during treatment period in rat. Format: functional. In short, it runs like this: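 Female Sprague-Dawley rats, previously untreated, served as their own controls. Biliary iron collected 0.5 h for control, then 2 h after tail-vein injection (warm-water tail passage beforehand) under anesthesia; animals recovered between periods and were kept in metabolic cages with free tap water. Iron measured by atomic absorption at 248.3 nm; rate as μg Fe/h.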

Test [2] deals with Rattus norvegicus. Briefly: Urinary iron excretion was measured after giving oral dose of 1 mmol/kg during treatment period in rat. Format: functional, Urine. In short, it runs like this: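 Female Sprague-Dawley rats as own controls; under ether anesthesia at about 6 p.m., gavage of 1 mL Millipore water (control period) or chelator solution, 1 mL per 200 g rat. Urine collected 15 h overnight in metabolic cages separating feces, tap water ad libitum. Iron by atomic absorption at 248.3 nm; significance p ≤ 0.05.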

As for `CSCCC(C(=O)O)n1ccc(=O)c(O)c1C` (stereo not given), in the test on Rattus norvegicus [1], the biliary iron excretion was found to be 12700 µg/h. The urinary iron excretion in the test with Rattus norvegicus [2] amounted to 1740 µg/15 h.
For `Cc1c(O)c(=O)ccn1C(CO)C(=O)O` (stereo not given), in that order: 4180 µg/h and 1790 µg/15 h.
Consider `Cc1c(O)c(=O)ccn1[C@H](C)C(=O)O`, for which the Treatment period with Rattus norvegicus [1] was 4580; with Rattus norvegicus [2] it was 4010.
For `Cc1c(O)c(=O)ccn1[C@@H](C)C(=O)O`, in that order: 6240 and 3840.
The compound `Cc1c(O)c(=O)ccn1-c1ccc(C(=O)O)cc1` showed a biliary iron excretion in the test with Rattus norvegicus [1] of 9390 µg/h. This compound came in with a urinary iron excretion with Rattus norvegicus [2] of 1110 µg/15 h.
For `Cc1c(O)c(=O)ccn1Cc1ccc(C(=O)O)cc1`, in that order: 13700 µg/h and 1550 µg/15 h.
For `Cc1c(O)c(=O)ccn1C(CCC(=O)O)C(=O)O` (stereo not given), in that order: 1150 µg/h and 170 µg/15 h.
The matching figures for `Cc1c(O)c(=O)ccn1C(CC(C)C)C(=O)O` (stereo not given): 11600 µg/h and 8550 µg/15 h.
As to `Cc1c(O)c(=O)ccn1C(Cc1ccccc1)C(=O)O` (stereo not given), the biliary iron excretion in the test with Rattus norvegicus [1] amounted to 8300 µg/h. In addition, in the test on Rattus norvegicus [2], the urinary iron excretion came to 1280 µg/15 h.
For `Cc1c(O)c(=O)ccn1C` [DEFERIPRONE], in that order: 4810 µg/h and 17300 µg/15 h.
